In the library only some 2.3% were active in any assay of this set; here they are far more common.
TRPC4 potent = allosterically enhances the mouse TRPC4 cation channel | Q9QUQ5 | HEK293 TRPC4beta/mu-opioid, DAMGO EC20, Fluo-4 Ca2+ flux; hits give high values | B-score at 10 µM | 310,000 compounds, 0.42% hits | AID 2227;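 active = B-score of calcium response area above 5 SD of library B-scores, with initial fluorescence ratio within 5 SD of library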;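 also: B-score of integrated fluorescence ratio over time as area under calcium response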
TRPC4 block = inhibitors of mouse TRPC4 channel | Q9QUQ5 | HEK293 TRPC4beta/mu-opioid, DAMGO-evoked Fluo4 calcium flux; hits give low values | B-score at 10 µM | 300,000 compounds, 0.39% hits | AID 2247;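 active = B-score over 3 SD under the library average, no early fluorescence shift, positive overall ratio signal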
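Signal: kinetic Fluo4 fluorescence imaging of calcium influx. Material: stable TRPC4beta/mu-opioid receptor HEK293 cells. Probe or stimulus: DAMGO in two steps, submaximal then maximal.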
TRPC4 agonist = activators of mouse TRPC4 channel; Q9QUQ5; HEK293 TRPC4beta/mu-opioid, Fluo4 calcium fluorescence; hits give high values; B-score at 10 µM; 310,000 compounds, 0.49% hits; AID 2237;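 active = B-score above 5 SD of library B-scores, and initial fluorescence ratio not above library mean plus 5 SD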;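 also: positive B-score marks a calcium rise read as TRPC4 activation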
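Material: HEK293 stable line with TRPC4beta plus mu-opioid receptor; technique: Fluo4 calcium-sensitive dye fluorescence, kinetic, 1 Hz baseline; timing: Fluo4 dye loading 45 min at room temperature, 110 s recording; controls: assay buffer as low control, maximal DAMGO as high control; read-out: integrated baseline-normalised fluorescence ratio, converted to per-well B score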
TRPC6 act = activates the mouse TRPC6 cation channel | B-score at 10 µM | HEK293-TRPC6 membrane potential dye fluorescence; hits give high values | 310,000 compounds, 0.13% hits | Q61143;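 active = B-score of the integrated fluorescence ratio above library mean plus 3 SD, and starting fluorescence ratio within library mean plus 5 SD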;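 also: higher score means more depolarization so channel activation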
Target sequence (Q61143 whole entry, looked up): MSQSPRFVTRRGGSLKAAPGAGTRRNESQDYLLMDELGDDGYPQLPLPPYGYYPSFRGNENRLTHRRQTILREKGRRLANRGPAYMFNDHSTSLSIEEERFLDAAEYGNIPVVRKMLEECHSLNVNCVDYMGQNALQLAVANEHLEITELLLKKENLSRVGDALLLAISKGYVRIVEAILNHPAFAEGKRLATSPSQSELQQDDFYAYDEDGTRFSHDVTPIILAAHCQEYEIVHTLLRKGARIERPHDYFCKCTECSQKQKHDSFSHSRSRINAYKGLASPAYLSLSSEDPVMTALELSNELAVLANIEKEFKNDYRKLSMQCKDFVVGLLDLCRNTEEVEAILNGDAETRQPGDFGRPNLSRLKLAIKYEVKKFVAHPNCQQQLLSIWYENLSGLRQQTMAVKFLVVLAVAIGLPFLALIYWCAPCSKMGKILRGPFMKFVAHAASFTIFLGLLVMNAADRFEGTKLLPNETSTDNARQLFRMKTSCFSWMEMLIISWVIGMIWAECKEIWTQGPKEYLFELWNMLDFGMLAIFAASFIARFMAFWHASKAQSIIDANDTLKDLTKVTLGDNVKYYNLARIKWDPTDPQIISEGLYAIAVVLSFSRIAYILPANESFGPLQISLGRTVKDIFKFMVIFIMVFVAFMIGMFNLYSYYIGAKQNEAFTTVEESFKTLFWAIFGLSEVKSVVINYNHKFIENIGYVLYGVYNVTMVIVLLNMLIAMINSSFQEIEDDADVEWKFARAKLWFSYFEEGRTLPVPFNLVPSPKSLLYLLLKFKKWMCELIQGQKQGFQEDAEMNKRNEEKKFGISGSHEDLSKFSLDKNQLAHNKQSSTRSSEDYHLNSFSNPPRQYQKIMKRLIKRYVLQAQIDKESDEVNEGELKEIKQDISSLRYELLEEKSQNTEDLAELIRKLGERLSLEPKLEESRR
TRPC6 inh = blocks the mouse TRPC6 cation channel. 310,000 compounds, 1.1% hits. HEK293-TRPC6, membrane potential dye, ACh-evoked depolarization; hits give low values. B-score at 10 µM. Q61143;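 active = B-score under library mean minus 3 SD, initial fluorescence not abnormally high, positive integrated signal ratio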;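 also: B-score derived from integrated fluorescence ratio over the kinetic read; more negative B-score means stronger inhibition of depolarization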
TRPC4 spec 2 = mouse TRPC4 off-target activity of TRPC6 inhibitors, second screen; shares compounds with TRPC6 inh; HEK293 TRPC4/MOR, membrane potential dye fluorescence; channel activated by saturating DAMGO dose; inhibition, % at 10 µM; 920 compounds, 42% hits; AID 2776;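 active = compounds whose fluorescence signal differed from control wells by over 3 SD, either direction, in both duplicate plates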
TRPC4 spec = tests whether TRPC6 inhibitors also affect mouse TRPC4; activity change, negative = inhibition, % at 10 µM; AID 2777; shares compounds with TRPC6 inh; HEK293 TRPC4/mu-opioid, membrane potential fluorescence; 920 compounds, 61% hits;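 active = rise or fall in signal beyond 3 SD of buffer-only wells in both replicate plates, either sign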;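 also: integrated kinetic ratio of fluorescence range over baseline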
HEK293 MPD ctr 2-1 = second check of TRPC6 inhibitor effects in parental HEK293 cells; shares compounds with TRPC6 inh; 920 compounds, 31% hits; signal change vs control, % at 10 µM; parental HEK293 membrane potential dye fluorescence; maximal acetylcholine challenge after compound addition; AID 2779;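 active = membrane potential signal moving either way by over 3 SD of the maximum-effect control, in both duplicate plates, meaning non-specific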
HEK293 MPD ctr-1 = parental HEK293 nonspecific activity of TRPC6 inhibitors | shares compounds with TRPC6 inh | parental HEK293 membrane potential dye fluorescence | membrane potential signal change, % at 10 µM | 920 compounds, 60% hits;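 active = membrane potential signal shifting up or down by more than 3 SD of buffer-only wells, on both duplicate plates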
HEK293 MPD ctr-2 = checks TRPC6 modulator effects in parental HEK293 cells. shares compounds with TRPC6 inh. membrane potential dye fluorescence. membrane potential signal change, % at 10 µM. 2,400 compounds, 51% hits. AID 488924;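 active = membrane potential signal moves up or down beyond 5 SD from buffer-only wells, on both duplicate plates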
HEK293 MPD ctr 2-2 = parental HEK293 nonspecific activity of TRPC6 modulators, second screen; inhibition, % at 10 µM; shares compounds with TRPC6 inh; 2,400 compounds, 14% hits; AID 488926; membrane potential dye fluorescence; after compound, maximal acetylcholine stimulation;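 active = membrane potential signal drops by more than 5 SD from the mean control signal, in both duplicate plates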;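 also: plate controls were acetylcholine ECmax control wells for no effect and buffer only wells for full effect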
TRPC4/MOR mod = mouse TRPC4 off-target activity of TRPC6 modulators. 2,400 compounds, 69% hits. percent change from control (negative = decrease, positive = increase), % at 10 µM. shares compounds with TRPC6 inh. HEK293 TRPC4/mu-opioid, membrane potential fluorescence;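 active = membrane potential signal moved up or down beyond 5 SD of buffer control wells, in both duplicate plates, actives on both sides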;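 also: plate controls were assay buffer wells for no effect and DAMGO maximal-effect wells for full effect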
TRPC4 ctr inh 2 = mouse TRPC4 off-target activity of TRPC6 modulators, second screen; AID 488928; HEK293 TRPC4/mu-opioid, membrane potential dye fluorescence; stimulated with maximal-effect DAMGO; inhibition, % at 10 µM; 2,400 compounds, 55% hits; shares compounds with TRPC6 inh;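 active = drop in membrane potential signal beyond 5 SD of the control wells in both duplicate plates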;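 also: TRPC4 counter screen for TRPC6 hits run under conditions tuned for TRPC6 not TRPC4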
TRPC6 inh conf = confirmation of mouse TRPC6 inhibitors; shares compounds with TRPC6 inh; HEK293-TRPC6, membrane potential dye, ACh-evoked depolarization; inhibition, % at 10 µM; 3,300 compounds, 43% hits; AID 488960;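 active = fluorescence ratio falls more than 5 SD below the full-stimulation control mean, in both duplicate runs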;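 also: integrated fluorescence ratio of peak minus minimum over baseline after agonist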
TRPC6 act conf = confirmation of mouse TRPC6 activators. shares compounds with TRPC6 inh. HEK293-TRPC6 membrane potential dye fluorescence, FDSS. activation, % at 10 µM. 2,800 compounds, 11% hits;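 active = ratio signal rise beyond 5 SD above unstimulated control wells' mean, seen in both duplicate runs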;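 also: plate controls were buffer EC0 wells for no effect and acetylcholine ECmax response for full effect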
* hit, by the source's call; i = inactive; . = no result shown.

SMILES	TRPC4 potent	TRPC4 block	TRPC4 agonist	TRPC6 act	TRPC6 inh	HEK293 MPD ctr-2	HEK293 MPD ctr 2-2	TRPC4/MOR mod	TRPC4 ctr inh 2	TRPC6 inh conf	TRPC6 act conf	others
CN(C)CCOc1nc(-c2ccccc2)nc2c1oc1ccccc12	i	i	45*	i	-8.9*	.	.	.	.	i	i	TRPC4 spec 2=62%*;TRPC4 spec=i;HEK293 MPD ctr 2-1=i;HEK293 MPD ctr-1=i
COC(=O)c1ccc(Cl)cc1N(Cc1c(F)cccc1Cl)S(C)(=O)=O	i	i	65*	i	-5.3*	303%*	113%*	44%*	38%*	i	.
CS(=O)(=O)N1N=C(c2ccco2)CC1c1ccc(Cl)cc1Cl (centres undefined)	i	i	i	i	i	.	.	.	.	.	.
O=C(c1cccc(F)c1)N1CCN(c2cccc(Cl)c2)CC1	i	i	i	i	-16*	.	.	.	.	59%*	i	TRPC4 spec 2=i;TRPC4 spec=5.7%*;HEK293 MPD ctr 2-1=i;HEK293 MPD ctr-1=2.7%*
Cc1nnc(NC(=O)c2cc(-c3ccncc3)nc3c(C)cccc23)s1	i	i	i	i	i	.	.	.	.	.	.
Cc1cc(C(=O)N/N=C/c2cc(N=Nc3ccccc3)ccc2O)n[nH]1	i	i	i	i	-5.9*	i	i	i	i	i	i
O=[N+]([O-])c1ccc(Cl)c(-c2ccc(/C=N/n3cnnc3)o2)c1	i	i	i	i	-7.3*	-154%*	i	-30%*	i	i	i
Cc1ccc(-c2nc3cccnc3s2)cc1NC(=O)C1c2ccccc2Oc2ccccc21	i	i	i	i	i	.	.	.	.	.	.
CN(C)CCNc1ccc(-c2nn(C)c(=O)c3ccccc23)cc1[N+](=O)[O-]	i	i	i	i	-5.2*	-134%*	i	-32%*	78%*	72%*	i
COc1ccc(C2c3c(ncn(CCN4CCOCC4)c3=N)Oc3ccc4ccccc4c32)cc1OC (centres undefined)	i	i	i	i	-5.1*	204%*	i	34%*	40%*	i	.
CCCCCN(C(=O)CCC(=O)OCC(=O)Nc1ccc(C)cc1F)c1c(N)n(CCCC)c(=O)[nH]c1=O	i	i	i	i	i	.	.	.	.	.	.
O=C(CSc1ccc2c(c1)OCCO2)NCCc1ccc(Cl)cc1Cl	i	i	i	i	-5.4*	350%*	i	16%*	i	i	i
Cc1ccc(CSCC(=O)N2CCN(c3ccc(F)cc3)CC2)cc1	i	i	i	i	i	.	.	.	.	.	.
CCCCOc1ccc(CN(CCO)CCO)cc1[N+](=O)[O-]	i	i	i	i	i	.	.	.	.	.	.
Cc1ccc(NC(=O)c2cc([N+](=O)[O-])ccc2NCc2cccnc2)cc1	i	i	i	i	-6.7*	.	.	.	.	i	i	TRPC4 spec 2=i;TRPC4 spec=i;HEK293 MPD ctr 2-1=i;HEK293 MPD ctr-1=-145%*
Nc1c2c(nc3ccccc13)CCC2	i	-5*	i	i	-7*	-279%*	i	-42%*	70%*	i	i
CCOC(=O)c1cc2c(=O)n3ccccc3nc2n(Cc2ccco2)c1=NC(=O)c1ccccc1OCC	i	i	i	i	i	.	.	.	.	.	.
CC(C)Cc1ccc(CN2CCCC(NC(=O)CSc3nncn3C)C2)cc1 (centres undefined)	i	i	i	i	i	.	.	.	.	.	.
O=C(NCc1cnn(-c2ccc(F)cc2)c1)C1CCC(=O)N(C2CC2)C1 (centres undefined)	i	i	i	i	i	.	.	.	.	.	.
Cc1cc(N2CCN(c3ccc(C(F)(F)F)cc3[N+](=O)[O-])CC2)c2ccccc2n1	i	i	i	i	-6.3*	i	i	-12%*	67%*	i	i
COCC(=O)N1CCC(Oc2ccc(C(=O)N3CCSCC3)cc2)CC1	i	i	i	i	i	.	.	.	.	.	.
CN1CCN(CC(O)Cn2c3ccccc3c3ccccc32)CC1 (centres undefined)	i	i	i	i	i	.	.	.	.	.	.
COC(=O)c1cc2ccsc2n1Cc1cc(=O)n2ccccc2n1	i	i	i	i	-5.8*	i	i	8.5%*	i	56%*	i
CCOC(=O)N1CCN(C(=O)c2cc3cc(Cl)ccc3[nH]2)CC1	i	i	i	i	-6.1*	i	i	i	i	i	i
CN(Cc1ccc(C(C)(C)C)cc1)C(=O)c1ccc2c(=O)n3c(nc2c1)CCC3	i	i	i	i	i	.	.	.	.	.	.
Cc1ccc(SC(=O)c2c([N+](=O)[O-])c(C)nn2C)cc1	i	i	i	i	-7.2*	.	.	.	.	76%*	i	TRPC4 spec 2=i;TRPC4 spec=i;HEK293 MPD ctr 2-1=-5.5%*;HEK293 MPD ctr-1=i
COC(=O)c1[nH]c2ccccc2c1NC(=O)CN1CCN(C/C=C/c2ccccc2)CC1	i	i	i	i	-7.8*	.	.	.	.	79%*	i	TRPC4 spec 2=30%*;TRPC4 spec=-16%*;HEK293 MPD ctr 2-1=i;HEK293 MPD ctr-1=-176%*

Screens: PubChem, Johns Hopkins Ion Channel Center
